# In ChEMBL document CHEMBL1138245, “Discovery of N1-(6-chloroimidazo[2,1-b][1,3]thiazole-5-sulfonyl)tryptamine as a potent, selective, and orally active 5-HT(6) receptor agonist” (J Med Chem, 2007):
# The source made the active and inactive calls. No cut-off for these calls is given here.
# Assays:
# [1] = AUC in dog at 1 mg/kg, iv; format: ADME, organism-based, Canis lupus familiaris; set-up: dose 1 mg/kg, route intravenous; settings: plasma
# [2] = Cmax in dog at 5 mg/kg, po; format: ADME, organism-based, Canis lupus familiaris; set-up: dose 5 mg/kg, route oral; settings: in vivo
# [3] = Aqueous solubility at pH 3 to […]; format: physicochemical
# [4] = Drug level in Sprague-Dawley rat plasma at 100 mg/kg, po after 2 hrs; format: ADME, organism-based; set-up: dose 100 mg/kg, route oral
# Outline: (§1)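 Rats given a single 3 mg/kg ip or 100 mg/kg oral dose; plasma and brain concentrations measured over time to assess brain/plasma ratio.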
# [5] = Ratio of drug level in brain to plasma in Sprague-Dawley rat at 100 mg/kg, po after 2 hrs; format: ADME, organism-based; set-up: dose 100 mg/kg, route oral; settings: read-out: BPR
# Outline: (§2)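 Rats given a single dose, 3 mg/kg ip or 100 mg/kg oral; drug concentrations measured in plasma and brain at timed points after dosing; brain/plasma concentration ratio calculated.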
# Rattus norvegicus [6] = species: Rattus norvegicus; assay: Decrease in water intake in schedule-induced polydipsia rat model; format: functional, organism-based
# [7] = Tmax in dog at 5 mg/kg, po; format: ADME, organism-based, Canis lupus familiaris; set-up: dose 5 mg/kg, route oral; settings: in vivo
# [8] = Metabolic stability in monkey liver microsomes; format: ADME, Macaca mulatta, Microsome; settings: rhesus monkey
# [9] = Drug level in Sprague-Dawley rat brain at 100 mg/kg, po after 0.25 hr; format: ADME, organism-based; set-up: dose 100 mg/kg, route oral; settings: read-out: Drug uptake; outline: as §1
# [10] = Ratio of drug level in brain to plasma in Sprague-Dawley rat at 100 mg/kg, po after 0.25 hr; format: ADME, organism-based; set-up: dose 100 mg/kg, route oral; settings: read-out: BPR; outline: as §2
# [11] = Drug level in Sprague-Dawley rat brain at 3 mg/kg, ip after 0.5 hr; format: ADME, organism-based; set-up: dose 3 mg/kg, route intraperitoneal; settings: read-out: Drug uptake; outline: as §1
# [12] = biological target: Beta-2 adrenergic receptor (Homo sapiens) (UniProt P07550); assay: Displacement of radio ligand from beta-2 adrenergic receptor at 10 nM
# Chain of Beta-2 adrenergic receptor (Homo sapiens) (P07550 whole entry, looked up): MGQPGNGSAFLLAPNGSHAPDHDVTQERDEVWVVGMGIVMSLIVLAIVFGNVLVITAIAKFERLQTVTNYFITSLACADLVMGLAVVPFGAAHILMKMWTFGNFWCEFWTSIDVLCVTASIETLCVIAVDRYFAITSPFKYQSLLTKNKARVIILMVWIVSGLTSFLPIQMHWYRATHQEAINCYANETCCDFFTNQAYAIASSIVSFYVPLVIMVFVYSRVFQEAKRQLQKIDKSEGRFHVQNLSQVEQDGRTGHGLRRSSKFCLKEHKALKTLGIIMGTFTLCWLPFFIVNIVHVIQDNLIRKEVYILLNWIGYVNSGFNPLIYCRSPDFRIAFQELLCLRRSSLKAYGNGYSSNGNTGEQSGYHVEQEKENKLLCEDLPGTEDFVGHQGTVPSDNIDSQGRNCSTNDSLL
# [13] = Drug level in Sprague-Dawley rat brain at 100 mg/kg, po after 1 hr; format: ADME, organism-based; set-up: dose 100 mg/kg, route oral; settings: read-out: Drug uptake; outline: as §1
# [14] = Metabolic stability in mouse liver microsomes; format: ADME, Microsome
# [15] = Drug level in Sprague-Dawley rat plasma at 3 mg/kg, ip after 0.5 hr; format: ADME, organism-based; set-up: dose 3 mg/kg, route intraperitoneal; outline: as §1
# [16] = biological target: T1, 5-hydroxytryptamine receptor 1F (Homo sapiens) (UniProt P30939); assay: Displacement of [3H]5-HT from human 5HT1F receptor expressed in CHO cells at 1 uM; format: cell-based
# T1 sequence (whole entry): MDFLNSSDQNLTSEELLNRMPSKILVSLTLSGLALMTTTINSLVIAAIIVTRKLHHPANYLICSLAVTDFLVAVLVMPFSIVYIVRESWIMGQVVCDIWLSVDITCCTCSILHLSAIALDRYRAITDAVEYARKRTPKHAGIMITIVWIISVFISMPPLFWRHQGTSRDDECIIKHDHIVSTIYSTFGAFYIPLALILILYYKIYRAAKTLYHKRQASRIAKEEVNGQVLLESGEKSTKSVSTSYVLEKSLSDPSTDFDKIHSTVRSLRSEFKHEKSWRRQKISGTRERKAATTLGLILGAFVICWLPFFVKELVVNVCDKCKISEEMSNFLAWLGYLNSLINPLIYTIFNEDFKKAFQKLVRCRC
# [17] = Oral bioavailability in rat at 10 mg/kg; format: ADME, organism-based; settings: in vivo
# [18] = Drug level in Sprague-Dawley rat brain at 3 mg/kg, ip after 2 hrs; format: ADME, organism-based; set-up: dose 3 mg/kg, route intraperitoneal; settings: read-out: Drug uptake; outline: as §1
# [19] = Clearance in dog at 1 mg/kg, iv; format: ADME, organism-based, Canis lupus familiaris; set-up: dose 1 mg/kg, route intravenous; settings: in vivo
# [20] = Drug level in Sprague-Dawley rat plasma at 3 mg/kg, ip after 4 hrs; format: ADME, organism-based; set-up: dose 3 mg/kg, route intraperitoneal; outline: as §1
# [21] = Cmax in rat at 10 mg/kg, po; format: ADME, organism-based; set-up: dose 10 mg/kg, route oral; settings: in vivo
# [22] = Ratio of drug level in brain to plasma in Sprague-Dawley rat at 3 mg/kg, ip after 0.5 hr; format: ADME, organism-based; set-up: dose 3 mg/kg, route intraperitoneal; settings: read-out: BPR; outline: as §2
# [23] = Aqueous solubility at pH 8; format: physicochemical
# [24] = biological target: T2, 5-hydroxytryptamine receptor 3A (Homo sapiens) (UniProt P46098); assay: Inhibition of human 5HT3 receptor expressed in CHO cells at 100 nM; format: cell-based
# T2 sequence (whole entry): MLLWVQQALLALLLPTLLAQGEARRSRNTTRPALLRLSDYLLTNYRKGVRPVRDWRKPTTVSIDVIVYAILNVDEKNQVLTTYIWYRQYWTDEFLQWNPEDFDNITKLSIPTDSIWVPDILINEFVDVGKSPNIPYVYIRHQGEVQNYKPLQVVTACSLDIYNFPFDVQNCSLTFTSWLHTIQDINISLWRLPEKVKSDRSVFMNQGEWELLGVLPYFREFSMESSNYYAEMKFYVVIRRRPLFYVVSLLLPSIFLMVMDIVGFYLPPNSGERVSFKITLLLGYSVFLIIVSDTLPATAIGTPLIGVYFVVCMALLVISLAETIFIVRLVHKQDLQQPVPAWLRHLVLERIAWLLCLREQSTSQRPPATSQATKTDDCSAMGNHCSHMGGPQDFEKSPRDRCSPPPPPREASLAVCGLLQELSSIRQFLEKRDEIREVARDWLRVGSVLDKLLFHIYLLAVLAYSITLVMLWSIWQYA
# [25] = Volume of distribution in dog at 1 mg/kg, iv; format: ADME, organism-based, Canis lupus familiaris; set-up: dose 1 mg/kg, route intravenous; settings: in vivo, read-out: Vdss
# [26] = Ratio of drug level in brain to plasma in Sprague-Dawley rat at 100 mg/kg, po after 1 hr; format: ADME, organism-based; set-up: dose 100 mg/kg, route oral; settings: read-out: BPR; outline: as §2
# [27] = Drug level in Sprague-Dawley rat plasma at 3 mg/kg, ip after 0.25 hr; format: ADME, organism-based; set-up: dose 3 mg/kg, route intraperitoneal; outline: as §1
# [28] = Ratio of drug level in brain to plasma in Sprague-Dawley rat at 3 mg/kg, ip after 2 hrs; format: ADME, organism-based; set-up: dose 3 mg/kg, route intraperitoneal; settings: read-out: BPR; outline: as §2
# [29] = Oral bioavailability in dog at 5 mg/kg; format: ADME, organism-based, Canis lupus familiaris; settings: in vivo
# [30] = Drug level in Sprague-Dawley rat brain at 100 mg/kg, po after 2 hrs; format: ADME, organism-based; set-up: dose 100 mg/kg, route oral; settings: read-out: Drug uptake; outline: as §1
# Rattus norvegicus [31] = assay: Increase in GABA level in rat frontal cortex at 10 mg/kg, sc; format: functional, organism-based; set-up: dose 10 mg/kg
# Outline: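 Frontal cortex extracellular GABA, glutamate and norepinephrine measured in rats after 10 mg/kg sc; in antagonist tests, 5-HT₆ antagonist 10 mg/kg sc given before agonist; comparison with vehicle, significance P < 0.05.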
# [32] = Drug level in Sprague-Dawley rat plasma at 100 mg/kg, po after 0.5 hr; format: ADME, organism-based; set-up: dose 100 mg/kg, route oral; outline: as §1
# [33] = Ratio of drug level in brain to plasma in Sprague-Dawley rat at 3 mg/kg, ip after 4 hrs; format: ADME, organism-based; set-up: dose 3 mg/kg, route intraperitoneal; settings: read-out: BPR; outline: as §2
# [34] = biological target: 5-hydroxytryptamine receptor 4 (Homo sapiens) (UniProt Q13639); assay: Inhibition of human 5HT4 receptor expressed in CHO cells at 100 nM; format: cell-based
# Chain of 5-hydroxytryptamine receptor 4 (Homo sapiens) (Q13639 whole entry): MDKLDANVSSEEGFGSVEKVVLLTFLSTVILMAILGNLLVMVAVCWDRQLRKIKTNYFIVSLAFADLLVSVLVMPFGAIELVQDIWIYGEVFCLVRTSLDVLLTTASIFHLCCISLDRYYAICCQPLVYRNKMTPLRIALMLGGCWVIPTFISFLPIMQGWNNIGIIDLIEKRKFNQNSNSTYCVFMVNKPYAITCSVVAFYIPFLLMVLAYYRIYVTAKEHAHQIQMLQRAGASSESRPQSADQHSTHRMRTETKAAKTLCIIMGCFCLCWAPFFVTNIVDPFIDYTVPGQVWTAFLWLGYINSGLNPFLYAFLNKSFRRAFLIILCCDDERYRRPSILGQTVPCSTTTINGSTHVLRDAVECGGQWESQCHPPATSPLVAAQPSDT
# [35] = Drug level in Sprague-Dawley rat plasma at 100 mg/kg, po after 4 hrs; format: ADME, organism-based; set-up: dose 100 mg/kg, route oral; outline: as §1
# [36] = Metabolic stability in rat liver microsomes; format: ADME, Microsome
# [37] = Drug level in Sprague-Dawley rat brain at 100 mg/kg, po after 0.5 hr; format: ADME, organism-based; set-up: dose 100 mg/kg, route oral; settings: read-out: Drug uptake; outline: as §1
# [38] = biological target: 5-hydroxytryptamine receptor 7 (Homo sapiens, UniProt P34969); assay: Displacement of [3H]LSD from human 5HT7 receptor expressed in CHO cells; format: cell-based
# Chain of 5-hydroxytryptamine receptor 7 (P34969 whole entry): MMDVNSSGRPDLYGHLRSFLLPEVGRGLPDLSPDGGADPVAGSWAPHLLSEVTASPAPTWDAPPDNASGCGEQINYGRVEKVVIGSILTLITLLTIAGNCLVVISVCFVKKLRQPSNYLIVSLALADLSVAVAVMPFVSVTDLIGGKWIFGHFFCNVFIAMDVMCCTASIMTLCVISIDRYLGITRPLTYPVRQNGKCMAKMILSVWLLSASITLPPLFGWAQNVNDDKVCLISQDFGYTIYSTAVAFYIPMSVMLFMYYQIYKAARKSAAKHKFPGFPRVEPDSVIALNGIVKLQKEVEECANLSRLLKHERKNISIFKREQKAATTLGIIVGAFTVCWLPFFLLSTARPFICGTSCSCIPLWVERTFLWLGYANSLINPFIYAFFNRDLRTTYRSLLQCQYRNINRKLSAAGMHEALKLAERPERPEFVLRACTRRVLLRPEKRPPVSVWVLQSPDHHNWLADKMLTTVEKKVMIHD
# Outline: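 Human 5-HT₇ clone stably expressed in CHO cells; binding measured by [³H]LSD displacement; Ki determined in triplicate.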
# Rattus norvegicus [39] = species: Rattus norvegicus; assay: Effect on water intake in non-SIP rat model; format: functional, organism-based
# [40] = AUC in rat at 1 mg/kg, iv; format: ADME, organism-based; set-up: dose 1 mg/kg, route intravenous; settings: plasma
# [41] = Ratio of drug level in brain to plasma in Sprague-Dawley rat at 3 mg/kg, ip after 0.25 hr; format: ADME, organism-based; set-up: dose 3 mg/kg, route intraperitoneal; settings: read-out: BPR; outline: as §2
# [42] = AUC in rat at 10 mg/kg, po; format: ADME, organism-based; set-up: dose 10 mg/kg, route oral; settings: plasma
smiles,measurement,setting,value
NCCc1cn(S(=O)(=O)c2c(Cl)nc3sccn23)c2ccccc12,AUC,[1],520 ng·h/mL
same,Cmax,[2],130 ng/mL
same,solubility,[3],> 10000 µg/mL
same,concentration at 2 h,[4],239 ng/mL
same,Kp at 2 h,[5],0.25
same,Activity,Rattus norvegicus [6],Dose-dependent effect
same,Tmax,[7],138 min
same,half-life,[8],6.4 min
same,concentration at 0.25 h,[9],12.5 ng/mL
same,Kp at 0.25 h,[10],0.1
same,concentration at 0.5 h,[11],11.5 ng/mL
same,Activity,[12],< 50%
same,concentration at 1 h,[13],45.1 ng/mL
same,half-life,[14],> 60 min
same,concentration at 0.5 h,[15],66 ng/mL
same,Activity,[16],40%
same,bioavailability,[17],23%
same,concentration at 2 h,[18],1.1 ng/mL
same,clearance,[19],30 mL/min/kg
same,concentration at 4 h,[20],4.3 ng/mL
same,Cmax,[21],49 ng/mL
same,Kp at 0.5 h,[22],0.17
same,solubility,[23],240 µg/mL
same,inhibition,[24],< 50%
same,Vd,[25],7.9 L/kg
same,Kp at 1 h,[26],0.14
same,concentration at 0.25 h,[27],91.3 ng/mL
same,Kp at 2 h,[28],0.33
same,bioavailability,[29],55%
same,concentration at 2 h,[30],59.6 ng/mL
same,Activity,Rattus norvegicus [31],Active
same,concentration at 0.5 h,[32],356 ng/mL
same,Kp at 4 h,[33],1.39
same,inhibition,[34],< 50%
same,concentration at 4 h,[35],372 ng/mL
same,half-life,[36],8 min
same,concentration at 0.5 h,[37],194 ng/mL
same,Ki,[38],0.679 µM
same,Activity,Rattus norvegicus [39],inactive
same,AUC,[40],140 ng·h/mL
same,Kp at 0.25 h,[41],0.09
same,AUC,[42],190 ng·h/mL
